Sampled rows, rich in hits. Any-hit rate of the full collection: about 1.8%.
STEP block: blocks human striatal-enriched tyrosine phosphatase; P54829; recombinant STEP, OMFP fluorogenic substrate, fluorescence; inhibition, % at 20 µM; 360,000 compounds, 0.25% hits; AID 588621;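 active means inhibition at 20 µM, scaled per plate between control wells, above about 37%, limit read from the data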;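 further: 0% = DMSO with enzyme and substrate and 100% = substrate only without enzyme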
Target sequence (P54829 whole entry, looked up): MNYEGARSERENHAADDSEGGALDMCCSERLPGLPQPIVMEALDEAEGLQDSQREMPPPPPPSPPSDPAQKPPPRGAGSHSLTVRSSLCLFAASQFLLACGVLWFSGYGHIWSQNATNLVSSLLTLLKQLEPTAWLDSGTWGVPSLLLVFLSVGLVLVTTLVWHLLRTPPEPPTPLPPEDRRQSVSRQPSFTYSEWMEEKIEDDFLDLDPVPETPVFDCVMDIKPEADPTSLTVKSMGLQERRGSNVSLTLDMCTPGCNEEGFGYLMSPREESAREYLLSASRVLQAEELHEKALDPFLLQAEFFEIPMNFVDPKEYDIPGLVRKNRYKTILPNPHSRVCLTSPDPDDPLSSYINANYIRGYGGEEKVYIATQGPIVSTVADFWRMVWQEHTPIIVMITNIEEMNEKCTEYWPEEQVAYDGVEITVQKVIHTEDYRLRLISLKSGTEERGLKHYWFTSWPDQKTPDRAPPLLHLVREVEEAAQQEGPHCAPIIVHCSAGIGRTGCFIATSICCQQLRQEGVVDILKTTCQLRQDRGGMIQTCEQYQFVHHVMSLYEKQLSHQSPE
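System: STEP (striatal-enriched tyrosine phosphatase) enzyme, cell-free; medium: Bis-Tris pH 6.0 buffer with DTT, detergent; dosing: 20 µM, 1% DMSO; times: reaction 20 min, ambient temperature; detection: fluorescence, 480/540 nm; read-out basis: normalized % inhibition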
SUMO1-SIM PPI: modulators of human SUMO1-mediated protein-protein interactions | SUMO1 binding to a labelled peptide, TR-FRET, 1 h | inhibition, % at 20 µM | 360,000 compounds, 0.33% hits | AID 602429; in the data active means inhibition above about 37%
Target sequence (P63165 whole entry, looked up): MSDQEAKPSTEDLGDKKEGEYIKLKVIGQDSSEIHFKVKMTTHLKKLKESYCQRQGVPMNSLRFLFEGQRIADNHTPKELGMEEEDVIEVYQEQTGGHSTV
Scp-1 inhibitor: blocks human Scp-1 phosphatase activity; Recombinant Scp1, phosphopeptide, malachite green phosphate absorbance; inhibition, % at 20 µM; 340,000 compounds, 0.88% hits; Q9GZU7;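 active means inhibition above about 50% at 20 µM, limit read from the data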;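 further: plate controls were DMSO wells with enzyme for no effect and wells lacking enzyme for full effect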
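Material – SCP-1 phosphatase catalytic domain, residues 76-261 · Buffer or medium – Acidic Tris acetate buffer with magnesium and detergent · Also added – Phospho 17-mer peptide substrate · Compound – single 20 µM dose, 1% DMSO · Times – 45 min room-temperature reaction, 5 min colour, 30 min stabiliser · Technique – Phosphate-binding colour reagent, absorbance read at 630 nm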
LMPTP block: LMPTP (human) inhibition. P24666. recombinant LMPTP-A, OMFP fluorogenic substrate, fluorescence intensity. inhibition, % at 20 µM. 360,000 compounds, 0.22% hits. AID 651560;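 active means compounds that cut the enzyme signal by at least half of the control window in the single-dose screen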;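 further: plate controls were DMSO wells with enzyme plus substrate for no effect and substrate without enzyme for full effect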
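material = LMPTP-A | quantity = 0.625 nM enzyme | reagent = OMFP substrate, 400 µM final | buffer or medium = Bis-Tris pH 6.0, DTT, detergent | detection = endpoint fluorescence intensity from OMFP dephosphorylation | dosing = single 20 µM dose | read-out basis = % inhibition relative to no-enzyme and uninhibited control wells | control set = no-enzyme and uninhibited controls | timing = 50 min at room temperature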
DNMT1 inh: blocks human DNA methyltransferase DNMT1 | DNMT1 molecular beacon, Hinp1I cleavage, fluorescence | inhibition (reported as % activation of signal), % at 10 µM | P26358 | 360,000 compounds, 0.83% hits; in the data active means inhibition above about 50%
DNMT1 confirm: confirmation of human DNMT1 inhibitors. inhibition, % at 10 µM. AID 602385. 2,300 compounds, 8% hits. DNMT1 molecular beacon HinP1I cleavage, fluorescence. shares compounds with DNMT1 inh;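 active means average inhibition of at least 30% in the single-concentration confirmation test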
DNMT1 interf: beacon fluorescence artifact counter-screen. shares compounds with DNMT1 inh. 2,300 compounds, 1% hits. DNMT1 molecular beacon spectral interference counterscreen, fluorescence 485/520. activation (fluorescence interference), % at 10 µM. AID 602387;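 active means activation of at least 30% at 10 µM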;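 further: DNMT1 catalytic domain with a HinP1I cleavage step and a FAM/dabcyl DNA beacon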
Active calls of the source: *.

How did Cc1nn(-c2cccc(Cl)c2)c(Cl)c1/C=N/NC(=O)c1cccs1 do in these assays?
STEP block: -5; SUMO1-SIM PPI: 6; Scp-1 inhibitor: -2; LMPTP block: 13; DNMT1 inh: 72*; DNMT1 confirm: 5; DNMT1 interf: -1

How did O=C1N=C(N2CCOCC2)SC1=Cc1ccco1 do in these assays?
STEP block: -2; SUMO1-SIM PPI: -16; Scp-1 inhibitor: -1; LMPTP block: -1; DNMT1 inh: 81*; DNMT1 confirm: 4; DNMT1 interf: 5

What do the screens show for `Nc1nc(SCC(=O)NC2CCCCC2)n[nH]1`?
STEP block: 0; SUMO1-SIM PPI: 2; Scp-1 inhibitor: -4; LMPTP block: -1; DNMT1 inh: 2

What do the screens show for `CCOc1ccc(NC(=O)CCCc2cc(-c3ccc(OCC)cc3)on2)cc1`?
STEP block: 5; SUMO1-SIM PPI: -2; Scp-1 inhibitor: -7; LMPTP block: 0; DNMT1 inh: 57*; DNMT1 confirm: 1; DNMT1 interf: 4

What do the screens show for `O=C(O)c1ccc2c(c1)C(=O)/C(=C\c1ccco1)C2=O`?
STEP block: 9; SUMO1-SIM PPI: 5; Scp-1 inhibitor: 54*; LMPTP block: 3; DNMT1 inh: 80*; DNMT1 confirm: 6; DNMT1 interf: 0

How did CCOc1ccc(NC(=O)/C(C#N)=C\c2ccc(N3CCCC3)c(C)c2)cc1 do in these assays?
STEP block: -7; SUMO1-SIM PPI: -4; Scp-1 inhibitor: -10; LMPTP block: -3; DNMT1 inh: 38

How did CCCC[C@@H]1CNC(=O)C(=O)N1CC1CCCCC1 do in these assays?
SUMO1-SIM PPI: 2; LMPTP block: -1

What do the screens show for `NC(=O)CC(NC(=O)Cc1cccc2ccccc12)c1ccc(NC2CCCCC2)c([N+](=O)[O-])c1` (configuration not stated)?
STEP block: 8; SUMO1-SIM PPI: -4; Scp-1 inhibitor: -2; LMPTP block: 0; DNMT1 inh: 64*; DNMT1 confirm: 2; DNMT1 interf: 4

Results for Cc1ccc(C)n1-c1sc2c(c1C(=O)O)CCCC2 ?
STEP block: 5; SUMO1-SIM PPI: 7; Scp-1 inhibitor: 43; LMPTP block: 0; DNMT1 inh: 97*; DNMT1 confirm: 11; DNMT1 interf: -2

What do the screens show for `CCOc1ccc(N=c2cc(-c3ccc(OC)cc3)oc3ccccc23)cc1`?
STEP block: 1; SUMO1-SIM PPI: -4; Scp-1 inhibitor: 14; LMPTP block: 9; DNMT1 inh: 95*; DNMT1 confirm: 2; DNMT1 interf: 4

Results for CCOC(=O)N1CCN(C(=O)c2ccc3c(c2)NC(=O)/C(=C\c2cccc(C)c2)S3)CC1 ?
STEP block: 0; SUMO1-SIM PPI: -19; Scp-1 inhibitor: 5; LMPTP block: 1; DNMT1 inh: -4

Results for O=C(Nc1cc(-c2nc3ncccc3o2)ccc1Cl)c1ccc([N+](=O)[O-])o1 ?
STEP block: 2; SUMO1-SIM PPI: -11; Scp-1 inhibitor: 4; LMPTP block: 3; DNMT1 inh: 18

Results for O=C(Nc1ccccc1C(=O)N1CCCCC1)c1cccs1 ?
STEP block: 3; SUMO1-SIM PPI: 1; Scp-1 inhibitor: -5; LMPTP block: -2; DNMT1 inh: 0

Results for CCOC(=O)C1=C(C)N(C[C@@H]2CC[C@@H](Cc3ccc(-c4ccccc4)cc3)O2)C(=O)NC1c1ccc(C(F)(F)F)cc1 (some centres not stated) ?
STEP block: 0; SUMO1-SIM PPI: 1; Scp-1 inhibitor: -1; LMPTP block: 3; DNMT1 inh: -7

Results for COc1ccc(C=C2SC(=S)NC2=O)cc1 ?
STEP block: -4; SUMO1-SIM PPI: -7; Scp-1 inhibitor: 11; LMPTP block: -2; DNMT1 inh: -1

How did CC(/C=N/n1c(-c2ccncc2)n[nH]c1=S)=C\c1ccco1 do in these assays?
STEP block: 8; SUMO1-SIM PPI: 20; Scp-1 inhibitor: 10; LMPTP block: 10; DNMT1 inh: 83*; DNMT1 confirm: 2; DNMT1 interf: 3

Results for Cc1cccc(C)c1NC(=O)CN(C)C(=O)c1ccc(N2C(=O)CCC2=O)cc1 ?
STEP block: 2; SUMO1-SIM PPI: 1; Scp-1 inhibitor: -5; LMPTP block: -3; DNMT1 inh: 1

What do the screens show for `NC(=O)c1cc(S(=O)(=O)NCCCc2ccccc2)cs1`?
STEP block: 2; SUMO1-SIM PPI: 4; Scp-1 inhibitor: -10; LMPTP block: 0; DNMT1 inh: 2

Results for O=C(Nc1ccccc1)C1CCCN1C(=O)Nc1ccccc1[N+](=O)[O-] (configuration not stated) ?
STEP block: 0; SUMO1-SIM PPI: -13; Scp-1 inhibitor: -4; LMPTP block: 0; DNMT1 inh: 1

Results for CCOc1ccc(/C=c2\sc3nc(-c4ccco4)nn3c2=O)cc1OCC ?
STEP block: 1; SUMO1-SIM PPI: 12; Scp-1 inhibitor: 42; LMPTP block: 0; DNMT1 inh: 65*; DNMT1 confirm: 4; DNMT1 interf: -1

Results for COC(=O)c1ccccc1NC(=O)c1cc2ncc(Br)cn2n1 ?
STEP block: 7; SUMO1-SIM PPI: 1; Scp-1 inhibitor: 40; LMPTP block: 5; DNMT1 inh: 68*; DNMT1 confirm: 0; DNMT1 interf: -4

How did COCCCN(C(=O)c1cc2c(s1)CCC2)c1c(N)n(Cc2ccccc2)c(=O)[nH]c1=O do in these assays?
STEP block: -2; SUMO1-SIM PPI: -1; Scp-1 inhibitor: 7; LMPTP block: 3; DNMT1 inh: 10

How did c1ccc(N2CCN(CC3CCCCC3)CC2)cc1 do in these assays?
STEP block: 2; SUMO1-SIM PPI: 0; Scp-1 inhibitor: -5; LMPTP block: -1; DNMT1 inh: 1

Results for NC(=S)N=Nc1c(O)n(CC(=O)Nc2ccccc2)c2ccccc12 ?
STEP block: 0; SUMO1-SIM PPI: -3; Scp-1 inhibitor: 0; LMPTP block: 1; DNMT1 inh: 5

What do the screens show for `O=c1nc(Nc2ccc(Br)cc2)sc2ccc([N+](=O)[O-])cc12`?
STEP block: 5; SUMO1-SIM PPI: -54; Scp-1 inhibitor: 40; LMPTP block: 45; DNMT1 inh: 54*; DNMT1 confirm: 1; DNMT1 interf: -3
